Measurements: ChEMBL document CHEMBL1155976, “Synthesis and preliminary pharmacological evaluation of imidazo[2,1-f]purine-2,4-dione derivatives” (Eur J Med Chem, 2009)
pKi: −log10 of the molar value. One block for each compound: values may come before it.

What was measured:
[1] = target: 5-hydroxytryptamine receptor 2A (Rattus norvegicus, UniProt P14842); assay: Displacement of [3H]ketanserin from 5HT2A receptor in rat cerebral cortex after 20 mins by liquid scintillation counting; format: tissue-based
Sequence of 5-hydroxytryptamine receptor 2A (P14842 whole entry): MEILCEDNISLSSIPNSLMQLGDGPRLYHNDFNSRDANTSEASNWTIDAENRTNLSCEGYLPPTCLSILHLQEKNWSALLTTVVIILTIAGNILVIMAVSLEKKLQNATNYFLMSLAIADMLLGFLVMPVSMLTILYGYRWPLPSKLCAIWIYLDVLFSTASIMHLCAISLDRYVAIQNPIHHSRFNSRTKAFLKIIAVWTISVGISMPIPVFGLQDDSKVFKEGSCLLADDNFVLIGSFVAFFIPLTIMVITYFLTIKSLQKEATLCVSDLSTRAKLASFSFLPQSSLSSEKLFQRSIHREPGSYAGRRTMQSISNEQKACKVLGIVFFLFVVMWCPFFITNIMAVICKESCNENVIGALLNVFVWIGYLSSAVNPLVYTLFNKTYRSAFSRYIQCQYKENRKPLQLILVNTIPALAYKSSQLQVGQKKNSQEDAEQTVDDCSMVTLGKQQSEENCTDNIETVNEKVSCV
Outline: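 Rat cerebral cortex homogenised in 50 mM Tris-HCl pH 7.7, spun at 32000 × g, preincubated 10 min at 37 °C, resuspended in 50 volumes. Incubated with 0.6 nM [3H]-ketanserin and test agent (10^-10 to 10^-4 M) at 37 °C for 20 min; mianserin as displacer. GF/B filtration, scintillation counting; Ki from ≥3 experiments, 10 concentrations in triplicate.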

D(2) dopamine receptor = D(2) dopamine receptor (Rattus norvegicus, UniProt P61169); assay: Displacement of [3H]spiperone from dopamine D2 receptor in rat striatum membrane after 30 mins by liquid scintillation counting; format: cell membranes
Sequence of D(2) dopamine receptor (P61169 whole entry): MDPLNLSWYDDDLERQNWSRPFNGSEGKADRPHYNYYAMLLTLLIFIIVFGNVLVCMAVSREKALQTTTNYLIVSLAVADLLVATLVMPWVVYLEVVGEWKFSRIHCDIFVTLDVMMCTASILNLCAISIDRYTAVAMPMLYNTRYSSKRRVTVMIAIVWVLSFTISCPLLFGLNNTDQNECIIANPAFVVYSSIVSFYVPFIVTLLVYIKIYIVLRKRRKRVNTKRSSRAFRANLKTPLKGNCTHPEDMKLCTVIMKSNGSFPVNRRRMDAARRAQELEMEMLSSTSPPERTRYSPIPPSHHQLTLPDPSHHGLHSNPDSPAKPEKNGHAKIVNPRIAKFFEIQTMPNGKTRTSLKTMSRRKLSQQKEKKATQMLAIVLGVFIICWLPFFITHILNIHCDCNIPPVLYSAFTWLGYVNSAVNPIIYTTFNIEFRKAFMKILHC
Outline: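 Rat striatum homogenised in 50 mM potassium phosphate pH 7.4 and spun twice at 20000 × g. Membranes (3 mg wet weight) incubated with 1 nM [3H]-spiperone and test agent in 0.5 ml for 30 min at 37 °C. Nonspecific binding with (+)butaclamol. GF/B filtration, two washes with ice-cold buffer, scintillation counting; Ki from ≥3 experiments, 10 concentrations in triplicate.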

[2] = target: T1, 5-hydroxytryptamine receptor 1A (Rattus norvegicus, UniProt P19327); assay: Displacement of [3H]8-OH-DPAT from 5HT1A receptor in rat cerebral cortex after 15 mins by liquid scintillation counting; format: tissue-based
T1 sequence (P19327 whole entry): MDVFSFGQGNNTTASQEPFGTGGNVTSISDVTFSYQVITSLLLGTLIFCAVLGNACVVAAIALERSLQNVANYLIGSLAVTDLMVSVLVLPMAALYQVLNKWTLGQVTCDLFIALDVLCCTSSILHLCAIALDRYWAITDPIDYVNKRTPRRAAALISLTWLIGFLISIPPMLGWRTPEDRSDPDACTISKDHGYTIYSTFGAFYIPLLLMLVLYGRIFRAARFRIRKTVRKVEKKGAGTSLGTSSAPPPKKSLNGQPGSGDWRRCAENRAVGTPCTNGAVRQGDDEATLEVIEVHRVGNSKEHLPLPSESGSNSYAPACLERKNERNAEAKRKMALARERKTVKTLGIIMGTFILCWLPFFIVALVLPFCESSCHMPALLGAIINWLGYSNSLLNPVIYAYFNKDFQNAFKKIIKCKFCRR

Mus musculus [3] = assay: Antidepressant activity in Swiss albino mouse assessed as reduction of immobility time at 20 mg/kg, ip administered 30 mins before test by forced swimming test; format: functional; conditions: route intraperitoneal
Outline: (§1)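 Male Albino Swiss mice (24–28 g); agent suspended in 1% aqueous Tween 80, ip 10 ml/kg, 30 min before the test. Total immobility time scored over the last 4 min of a 6-min swim session. n = 8–10 mice per group; mean ± SEM, compared with vehicle.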

Mus musculus [4] = organism: Mus musculus; conditions: Swiss albino, 20 mg/kg
Mus musculus [5] = assay: Agonist activity at 5HT1A receptor in ip dosed Swiss albino mouse assessed as decrease in rectal temperature; format: functional, organism-based
Outline: (§2)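 Male Albino Swiss mice (24–28 g), free food and water, room at 20 ± 1 °C; test agent suspended in 1% aqueous Tween 80, given ip at 10 ml/kg. Rectal temperature read with a thermometer at 30, 60, 90 and 120 min after dosing. Result expressed as Δt from basal temperature taken at the start; six to ten animals per group, each used once.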

Mus musculus [6] = assay: Antidepressant activity in Swiss albino mouse assessed as reduction of immobility time at 30 mg/kg, ip administered 30 mins before test by forced swimming test; format: functional; conditions: route intraperitoneal; outline: as §1
Mus musculus [7] = organism: Mus musculus; conditions: Swiss albino, 20 mg/kg; remark: listed apart in the source
Mus musculus [8] = assay: Anxiolytic activity in Swiss albino mouse assessed as number of punished crossings at 30 mg/kg, ip administered 30 mins before test measured for 60s by four plate test; format: functional; conditions: route intraperitoneal
Outline: (§3)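 Male Albino Swiss mice. Box with four metal floor plates separated by 4 mm gaps; 120 V between adjacent plates for 0.5 s delivered on crossing. Mice explored 15 s before testing. Agent (ip, 1% Tween 80) given 30 min before the test. Punished crossings counted; n = 10 mice per group, mean ± SEM.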

Mus musculus [9] = assay: Sedative activity in Swiss albino mouse assessed as reduction on spontaneous locomotor activity at 20 mg/kg, ip administered 30 mins before test measured for 30 mins; format: ADME, organism-based; parameters: dose 20 mg/kg, route intraperitoneal; conditions: in vivo, 0.5 h
Outline: (§4)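 Male Albino Swiss mice (24–28 g); agent ip in 1% Tween 80, 30 min before the test. Locomotor activity counted as number of crossings during 6-min and 30-min sessions. n = 8–10 mice per group; mean ± SEM versus vehicle.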

Mus musculus [10] = assay: Agonist activity at 5HT1A receptor in Swiss albino mouse assessed as decrease in rectal temperature at 10 mg/kg, ip after 90 mins; format: functional, organism-based; parameters: dose 10 mg/kg; outline: as §2
Mus musculus [11] = assay: Sedative activity in Swiss albino mouse assessed as reduction on spontaneous locomotor activity at 20 mg/kg, ip administered 30 mins before test measured for 6 mins; format: ADME, organism-based; parameters: dose 20 mg/kg, route intraperitoneal; conditions: in vivo, 0.1 h; outline: as §4
Mus musculus [12] = organism: Mus musculus; conditions: Swiss albino, 20 mg/kg; remark: listed apart in the source
Mus musculus [13] = organism: Mus musculus; conditions: Swiss albino, 20 mg/kg; remark: listed apart in the source
Mus musculus [14] = organism: Mus musculus; conditions: Swiss albino, 20 mg/kg; remark: listed apart in the source
Mus musculus [15] = organism: Mus musculus; conditions: Swiss albino, 20 mg/kg; remark: listed apart in the source
Mus musculus [16] = assay: Antidepressant activity in Swiss albino mouse assessed as reduction of immobility time at 10 mg/kg, ip administered 30 mins before test by forced swimming test; format: functional; conditions: route intraperitoneal; outline: as §1
Mus musculus [17] = assay: Anxiolytic activity in Swiss albino mouse assessed as number of punished crossings at 20 mg/kg, ip. administered 30 mins before test measured for 60s by four plate test; format: functional; outline: as §3
Mus musculus [18] = assay: Sedative activity in Swiss albino mouse assessed as reduction on spontaneous locomotor activity at 30 mg/kg, ip administered 30 mins before test measured for 30 mins; format: ADME, organism-based; parameters: dose 30 mg/kg, route intraperitoneal; conditions: in vivo, 0.5 h; outline: as §4
Mus musculus [19] = assay: Agonist activity at 5HT1A receptor in Swiss albino mouse assessed as decrease in rectal temperature at 10 mg/kg, ip after 60 mins; format: functional, organism-based; parameters: dose 10 mg/kg; outline: as §2
Mus musculus [20] = assay: Sedative activity in Swiss albino mouse assessed as reduction on spontaneous locomotor activity at 30 mg/kg, ip administered 30 mins before test measured for 6 mins; format: ADME, organism-based; parameters: dose 30 mg/kg, route intraperitoneal; conditions: in vivo, 0.1 h; outline: as §4
Mus musculus [21] = assay: Agonist activity at 5HT1A receptor in Swiss albino mouse assessed as decrease in rectal temperature at 10 mg/kg, ip after 30 mins; format: functional, organism-based; parameters: dose 10 mg/kg; outline: as §2
Mus musculus [22] = assay: Agonist activity at 5HT1A receptor in Swiss albino mouse assessed as decrease in rectal temperature at 10 mg/kg, ip after 120 mins; format: functional, organism-based; parameters: dose 10 mg/kg; outline: as §2
Mus musculus [23] = assay: Agonist activity at 5HT1A receptor in Swiss albino mouse assessed as decrease in rectal temperature at 5 mg/kg, ip after 120 mins; format: functional, organism-based; parameters: dose 5 mg/kg; outline: as §2
Mus musculus [24] = assay: Agonist activity at 5HT1A receptor in Swiss albino mouse assessed as decrease in rectal temperature at 5 mg/kg, ip after 30 mins; format: functional, organism-based; parameters: dose 5 mg/kg; outline: as §2
Mus musculus [25] = assay: Agonist activity at 5HT1A receptor in Swiss albino mouse assessed as decrease in rectal temperature at 10 mg/kg, ip after 30 mins in presence of WAY 100635 administered 15 mins before drug challenge; format: functional, organism-based; parameters: dose 10 mg/kg
Outline: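 Male Albino Swiss mice (24–28 g). WAY 100635 (0.1 mg/kg, sc, in distilled water) given 15 min before test agent (ip, suspended in 1% Tween 80, 10 ml/kg). Rectal temperature recorded 30 and 60 min after test agent injection. Expressed as Δt versus basal temperature at the start of the experiment.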

Compound: Cn1c(=O)c2c(nc3n(CCCN4CCN(c5cccc(Cl)c5)CC4)ccn23)n(C)c1=O
pKi [1]: 7.04
pKi (D(2) dopamine receptor): < 6.00
pKi [2]: < 6.00

Compound: Cn1c(=O)c2c(nc3n2CC(C(=O)NCCN2CCN(c4cccc(Cl)c4)CC2)N3)n(C)c1=O (stereo not drawn)
pKi [2]: < 6.00

Compound: COc1ccccc1N1CCN(CCNC(=O)C2Cn3c(nc4c3c(=O)n(C)c(=O)n4C)N2)CC1 (stereo not drawn)
pKi [2]: < 6.00

Compound: Cn1c(=O)c2c(nc3n(CCCN4CCN(c5cccc(Cl)c5)CC4)c(-c4ccccc4)cn23)n(C)c1=O
pKi [1]: < 6.00

Continued, in another order:

pKi [1]: < 6.00
pKi (D(2) dopamine receptor): 6.08
Activity (Mus musculus [5]): Dose-dependent effect
pKi [2]: 7.60
Compound: COc1ccccc1N1CCN(CCCn2ccn3c4c(=O)n(C)c(=O)n(C)c4nc23)CC1
Activity (Mus musculus [3]): 104.8 s
deltaT (Mus musculus [4]): -1.1 °C
Activity (Mus musculus [6]): 101.3 s
deltaT (Mus musculus [7]): -1.8 °C
Activity (Mus musculus [8]): 2.5
Activity (Mus musculus [9]): 925.8
deltaT (Mus musculus [10]): -0.3 °C
Activity (Mus musculus [11]): 353.4
deltaT (Mus musculus [12]): -0.9 °C
deltaT (Mus musculus [13]): -1 °C
deltaT (Mus musculus [14]): -0.5 °C
deltaT (Mus musculus [15]): -1.3 °C
Activity (Mus musculus [16]): 134.2 s
Activity (Mus musculus [17]): 2.5
Activity (Mus musculus [18]): 567.6
deltaT (Mus musculus [19]): -0.6 °C
Activity (Mus musculus [20]): 198
deltaT (Mus musculus [21]): -0.7 °C

pKi [1]: < 6.00
pKi (D(2) dopamine receptor): < 6.00
pKi [2]: 7.12
Compound: Cc1cn2c3c(=O)n(C)c(=O)n(C)c3nc2n1CCCN1CCN(c2ccccc2)CC1

pKi [1]: 6.31
pKi [2]: 8.55
Compound: COc1ccccc1N1CCN(CCCN2CCCn3c2nc2c3c(=O)n(C)c(=O)n2C)CC1

pKi [1]: < 6.00
pKi (D(2) dopamine receptor): 6.84
Activity (Mus musculus [5]): Dose-dependent effect
pKi [2]: 8.25
Compound: COc1ccccc1N1CCN(CCCn2c(-c3ccccc3)cn3c4c(=O)n(C)c(=O)n(C)c4nc23)CC1
Activity (Mus musculus [3]): 169.3 s
Activity (Mus musculus [6]): 172 s
deltaT (Mus musculus [22]): -0.5 °C
Activity (Mus musculus [8]): 3.2
deltaT (Mus musculus [23]): 0 °C
deltaT (Mus musculus [10]): -0.6 °C
deltaT (Mus musculus [24]): -0.7 °C
Activity (Mus musculus [17]): 3.5
deltaT (Mus musculus [25]): -0.9 °C
deltaT (Mus musculus [19]): -0.6 °C
deltaT (Mus musculus [21]): -2 °C
